From ChEMBL document CHEMBL4028846, “Insights on the Interaction between Transthyretin and Aβ in Solution. A Saturation Transfer Difference (STD) NMR Analysis of the Role of Iododiflunisal” (J Med Chem, 2017)
The source made the active and inactive calls. The rule behind the calls is not given here.

How the values were obtained:
[1] = target: T1, Transthyretin (Homo sapiens, UniProt P02766); experiment: Binding affinity to recombinant human transthyretin expressed in Escherichia coli BL21 at 1:45 protein to ligand molar ratio in presence of EGCG by STD-NMR spectroscopic method
[2] = target: T1, Transthyretin; experiment: Binding affinity to recombinant human transthyretin expressed in Escherichia coli BL21 at 1:45 protein to ligand molar ratio by STD-NMR spectroscopic method
Outline: (§1)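 Human recombinant WT TTR expressed in E. coli, purified by ion exchange then preparative gel electrophoresis. Protein 20−50 μM in PBS pH 6.0, […] 1:20 to 1:50, 298−313 K, optimized per case. On-resonance at aliphatic region (δ −0.2 to 0.16 ppm), off-resonance δ 100 ppm. Saturation by 20 ms PC9 pulse train, 2 s total, 600 MHz.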

[3] = target: T1, Transthyretin; experiment: Binding affinity to recombinant human transthyretin expressed in Escherichia coli BL21 at 1:45 protein to ligand molar ratio in presence of IDIF by STD-NMR spectroscopic method
[4] = target: T1, Transthyretin; experiment: Binding affinity to recombinant human transthyretin expressed in Escherichia coli BL21 at 1:20 to 1:50 […] molar ratio by STD-NMR spectroscopic method; outline: as §1
[5] = target: T1, Transthyretin; experiment: Binding affinity to recombinant human transthyretin expressed in Escherichia coli BL21 by STD-NMR spectroscopic method
Outline: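 Human recombinant WT TTR expressed in E. coli, purified by ion exchange then preparative gel electrophoresis. On-resonance at aliphatic region (δ −0.2 to 0.16 ppm), off-resonance δ 100 ppm. Saturation by 20 ms PC9 pulse train, 2 s total, 600 MHz.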

[6] = target: T1, Transthyretin; experiment: Binding affinity to recombinant human transthyretin expressed in Escherichia coli BL21 at 1:50 protein to ligand molar ratio by STD-NMR spectroscopic method; outline: as §1
[7] = target: T1, Transthyretin; experiment: Binding affinity to recombinant human transthyretin expressed in Escherichia coli BL21 at 1:4 protein to ligand molar ratio in presence of EGCG by STD-NMR spectroscopic method

## CC(C)C[C@H](NC(=O)[C@H](CCCCN)NC(=O)[C@H](CCC(N)=O)NC(=O)[C@H](Cc1cnc[nH]1)NC(=O)[C@H](Cc1cnc[nH]1)NC(=O)[C@@H](N)C(C)C)C(=O)N[C@H](C(=O)N[C@@H](Cc1ccccc1)C(=O)N[C@@H](Cc1ccccc1)C(=O)N[C@@H](C)C(=O)N[C@@H](CCC(=O)O)C(=O)N[C@@H](CC(=O)O)C(=O)N[C@H](C(=O)NCC(=O)N[C@@H](CO)C(=O)N[C@@H](CC(N)=O)C(=O)N[C@@H](CCCCN)C(=O)O)C(C)C)C(C)C
[1]
  Activity: inactive
[2]
  Activity: Active
[3]
  Activity: Active

## C[C@H](NC(=O)[C@@H](N)CC(=O)O)C(=O)N[C@@H](CCC(=O)O)C(=O)N[C@@H](Cc1ccccc1)C(=O)N[C@@H](CCCNC(=N)N)C(=O)N[C@@H](Cc1cnc[nH]1)C(=O)N[C@@H](CC(=O)O)C(=O)N[C@@H](CO)C(=O)NCC(=O)N[C@@H](Cc1ccc(O)cc1)C(=O)N[C@@H](CCC(=O)O)C(=O)O
[4]
  Activity: inactive

## O=C(O[C@@H]1Cc2c(O)cc(O)cc2O[C@@H]1c1cc(O)c(O)c(O)c1)c1cc(O)c(O)c(O)c1 [EPIGALOCATECHIN GALLATE]
[5]
  Kd: 400 nM
[6]
  Activity: Active

## H-YEVHHQKLVFF-OH
[4]
  Activity: inactive

## CN(C)C[C@H](O)[C@@H](O)[C@H](O)[C@H](O)CO.O=C(O)c1cc(-c2ccc(F)cc2F)cc(I)c1O
[4]
  Activity: Active
[7]
  Activity: Active

## CN(C)C[C@H](O)[C@@H](O)[C@H](O)[C@H](O)CO.O=C(O)c1cc(-c2ccc(F)cc2F)ccc1O
[4]
  Activity: Active
